The values that follow come from ChEMBL document CHEMBL4017487, “Design and Synthesis of γ- and δ-Lactam M1 Positive Allosteric Modulators (PAMs): Convulsion and Cholinergic Toxicity of an M1-Selective PAM with Weak Agonist Activity” (J Med Chem, 2017).

Data set [1] has as its system Canis familiaris. As to the kind of experiment: Toxicity in dog assessed as convulsion at 15 mg/kg, po administered as single dose using spray dried dispersion formulation after 1.2 hrs. The following applies: in vivo. Type of data set: organism-based, Canis lupus familiaris. The essentials: (§1)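 Dog single oral dose escalation: 1/sex at 5 mg/kg for each formulation; 1 female at 15 mg/kg. Spray-dried dispersion: 23% drug loading with 0.5% methylcellulose and 100 mM citrate buffer. Clinical signs timed in approximate hours postdose; unbound plasma Cmax.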

Data set [2] deals with Brain. Nature of the data set: Unbound brain concentration in scopolamine-induced memory impairment Wistar rat model at 0.32 mg/kg, sc measured at 1.25 hrs post dose by LC-MS/MS analysis. The following applies: in vivo.
Data set [3] is described as follows: Ratio of AUC in iv or po dosed mouse brain to plasma. The following applies: read-out: Ratio AUC. Type of data set: ADME, organism-based. The essentials: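 Brain/plasma ratio computed from AUC of total drug in brain and total drug in plasma.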
Data set [4] concerns the target T1, Muscarinic acetylcholine receptor M1 (Homo sapiens, UniProt P11229).
T1 sequence (P11229 whole entry): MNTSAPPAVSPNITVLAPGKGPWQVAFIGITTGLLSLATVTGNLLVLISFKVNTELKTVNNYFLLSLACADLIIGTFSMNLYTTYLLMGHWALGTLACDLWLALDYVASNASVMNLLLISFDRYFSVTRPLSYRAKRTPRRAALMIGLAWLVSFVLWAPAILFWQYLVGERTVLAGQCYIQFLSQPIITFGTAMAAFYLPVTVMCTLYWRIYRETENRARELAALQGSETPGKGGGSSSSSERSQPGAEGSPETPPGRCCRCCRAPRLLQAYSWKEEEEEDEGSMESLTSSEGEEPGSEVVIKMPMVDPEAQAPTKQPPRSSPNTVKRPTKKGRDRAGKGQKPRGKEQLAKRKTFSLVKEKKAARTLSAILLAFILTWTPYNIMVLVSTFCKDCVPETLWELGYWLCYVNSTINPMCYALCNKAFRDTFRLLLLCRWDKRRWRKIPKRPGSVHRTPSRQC
As to the kind of experiment: Activity at human muscarinic acetylcholine receptor M1 expressed in CHO cells assessed as increase in acetylcholine-induced calcium mobilization incubated for 10 mins by Fluo-8-AM dye based FLIPR assay. Type of data set: ADME, cell-based. The essentials:
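Calcium-mobilization potentiation assay read on a FLIPR plate reader in the presence of an EC20 concentration of ACh. EC50 is the geometric mean of at least three experiments.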
Background: A change in cytosolic calcium serves as a functional read-out for many receptors and channels.

Data set [5] deals with Canis familiaris. Nature of the data set: Cholinergic toxicity in dog assessed as transient salivation at 5 mg/kg, po administered as single dose using spray dried dispersion formulation after 1 to 4 hrs. Type of data set: organism-based, Canis lupus familiaris. The following applies: in vivo. The essentials:
as §1

In data set [6] the test system is Canis familiaris. As to the kind of experiment: Unbound Cmax in dog plasma at 15 mg/kg, po administered as single dose using spray dried dispersion formulation. The following applies: in vivo. Type of data set: ADME, organism-based, Canis lupus familiaris.

Take `Cc1cc2c(cc1Cc1ccc(-c3cocn3)cc1)C(=O)N([C@H]1CCOC[C@@H]1O)C2`: the Activity entry in data set [1] and in data set [5] was “Toxic” in each case. Moreover, in data set [2], the “Drug uptake(free)” value stood at 3.2 nM. Further, the Kp in data set [3] came to 0.1. In addition, in data set [4], the KA was 1.3 µM. Besides, the fCmax in data set [6] is 1067 nM.
